Screening results (PubChem)
The list is not random: actives were taken first. Their share in the collection is about 4.3%.
Beta2AR agonist: agonists of human beta-2 adrenergic receptor inducing internalization; P07550; Am2.2-beta2AR cells, FAP receptor internalization, flow cytometry; response, % (no concentration beside the values); 340,000 tested, 0.43% active; AID 504454;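 active = response above a set limit, near 3 SD of response in nonfluorescent compounds, cut at about 42% in these data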
Target sequence (P07550 whole entry, looked up): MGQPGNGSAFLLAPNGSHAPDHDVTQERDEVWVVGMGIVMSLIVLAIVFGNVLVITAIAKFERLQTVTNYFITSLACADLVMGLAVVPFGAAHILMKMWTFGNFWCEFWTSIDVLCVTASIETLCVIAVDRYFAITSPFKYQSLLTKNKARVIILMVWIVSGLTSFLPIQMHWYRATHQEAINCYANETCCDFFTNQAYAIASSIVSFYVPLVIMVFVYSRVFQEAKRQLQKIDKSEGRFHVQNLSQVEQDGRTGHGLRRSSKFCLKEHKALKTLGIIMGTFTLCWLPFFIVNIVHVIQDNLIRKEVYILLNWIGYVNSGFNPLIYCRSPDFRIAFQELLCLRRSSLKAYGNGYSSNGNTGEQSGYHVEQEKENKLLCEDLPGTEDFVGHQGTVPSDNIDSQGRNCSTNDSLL
MC4R antagonist: antagonists of human melanocortin 4 receptor (MC4R). P32245. MC4R-expressing cells, MTII-stimulated cAMP, LANCE TR-FRET. inhibition, % at 6.5 µM. 360,000 tested, 0.48% active. AID 540295;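 active = inhibition above its plate's cutoff, the mean of tested wells on that plate plus 3 SD, cut at about 29% in these data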;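 also: 0% = Melanotan II alone and 100% = Melanotan II plus saturating MCL0020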
Target sequence (P32245 whole entry, looked up): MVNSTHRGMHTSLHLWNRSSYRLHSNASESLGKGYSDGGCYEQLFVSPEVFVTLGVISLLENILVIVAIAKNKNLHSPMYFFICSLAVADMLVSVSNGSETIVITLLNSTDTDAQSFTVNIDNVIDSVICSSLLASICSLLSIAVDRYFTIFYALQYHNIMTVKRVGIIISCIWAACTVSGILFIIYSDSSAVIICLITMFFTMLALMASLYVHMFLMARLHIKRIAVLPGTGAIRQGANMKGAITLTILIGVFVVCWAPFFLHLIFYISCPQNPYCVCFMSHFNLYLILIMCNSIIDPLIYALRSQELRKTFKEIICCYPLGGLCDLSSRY
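System – human MC4R-expressing U2OS cells · Also added – Melanotan II · Dosing – one concentration, 6.5 µM nominal · Timing – 30-min compound, 1-h challenge, 1-h detection, room temperature · Measured by – Eu-cAMP/anti-cAMP TR-FRET, emission 671 nm · Replicates – singlicate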
MC4R barr agon: activates human MC4R beta-arrestin recruitment. 360,000 tested, 0.98% active. activation, % at 8.9 µM. U2OS MC4R beta-arrestin complementation, luminescence; percent of melanotan II response, DMSO zero. P32245. AID 540308;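 active = activation above a per-plate cutoff, the mean activation of sample wells on that plate plus 3 SD, cut at about 8% in these data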
TAAR1 agonist: human TAAR1 agonism; 360,000 tested, 0.99% active; Q96RJ0; activation, % at 3 µM; AID 624467; CHO RD-HGA16 TAAR1, Fluo-8 calcium fluorescence; vehicle wells 0%, saturating PEA agonist 100%;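 active = activation above the mean activation of all test compounds in the run plus 3 SD, cut at about 38% in these data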
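Assay system: CHO-derived RD-HGA16 cells with stable Gα16 and human TAAR1; timing: 17-24 h seeding, 75 min 37 °C dye, 30 min RT; read-out: % activation from peak over basal fluorescence ratio, DMSO-to-PEA scaled; measured by: kinetic Fluo-8 calcium fluorescence; benchmarks: low control DMSO, high control PEA (EC100); doses: 3 µM single concentration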
TAAR1 antag: human TAAR1 antagonism | Q96RJ0 | inhibition, % at 3 µM | CHO RD-HGA16 TAAR1, Fluo-8 calcium fluorescence, antagonist | AID 624466 | 360,000 tested, 1.5% active;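 active = inhibition above a per-plate cutoff, the mean inhibition of test compounds on that plate plus 3 SD, cut at about 49% in these data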;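 also: 0% = DMSO plus EC80 beta-PEA response and 100% = DMSO alone without agonist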
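System: RD-HGA16 CHO cells with stable hTAAR1 and Gα16 | Probe or stimulus: EC80 β-phenethylamine stimulus | Dosing: 3 µM, single point | Times: Dye loading 75 min at 37 °C, then 30 min room temperature | Measured by: Fluo-8 calcium-sensitive fluorescence | Read-out basis: % inhibition of agonist calcium response | Replicates: n of 1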
HTR2A ag: mouse HTR2A agonism via beta-arrestin recruitment; P35363; CHO-K1 mHTR2A beta-arrestin complementation, luminescence; percent of 30 µM serotonin response; activation, % at 7.6 µM; 360,000 tested, 0.66% active; AID 624169;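 active = activation above a run cutoff, the mean activation of all tested compounds plus 3 SD, cut at about 14% in these data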;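 also: 0% = plate median of compound wells and 100% = 30 µM serotonin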
TAAR1 nonsel count: nonselective antagonism, TAAR1 counter-screen | 2,400 tested, 77% active | counterscreen cell line, calcium fluorescence, antagonist mode | shares compounds with TAAR1 antag | inhibition, % at 3 µM; in the data active = inhibition above about 22%;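 also: CHO-Ga16 host cells stimulated with ATP at an EC80 level; 0% = agonist EC80 plus vehicle and 100% = vehicle without agonist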
TAAR1 antag conf: human TAAR1 antagonism, confirmed | inhibition, % at 3 µM | 2,400 tested, 40% active | AID 651785 | TAAR1-expressing cells, fluorescence antagonist read-out | shares compounds with TAAR1 antag; in the data active = inhibition above about 49%;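 also: CHO-Ga16 host cells challenged with agonist PEA near its EC80; 0% = agonist at EC80 plus vehicle and 100% = vehicle with no agonist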
Ga16 ag counter: counter-screen for TAAR1 antagonists: nonselective Ga16 agonists; shares compounds with TAAR1 antag; activation, % at 3 µM; Ga16-expressing cells, calcium fluorescence, agonist counterscreen; 2,400 tested, 18% active; in the data active = activation above about 12%;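 also: 0% = vehicle wells and 100% = saturating stimulus response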
TAAR1 ag count: counter-screen for human TAAR1 antagonists: TAAR1 agonists; shares compounds with TAAR1 antag; hTAAR1 cell line, fluorescence activation, agonist mode; activation, % at 3 µM; 2,400 tested, 2% active; in the data active = activation above about 37%;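 also: CHO cells stably expressing TAAR1 with calcium dye readout; 0% = DMSO vehicle and 100% = full agonist response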
Numbers without * were called inactive; x = no result shown.

SMILES	Beta2AR agonist	MC4R antagonist	MC4R barr agon	TAAR1 agonist	TAAR1 antag	HTR2A ag	TAAR1 nonsel count	TAAR1 antag conf	Ga16 ag counter	TAAR1 ag count
CCOC(=O)c1ccc(NC(=S)N2CCN(C)CC2)cc1	-6.3	4.6	-0.8	3.5	0.1	-7.2	x	x	x	x
NC(=O)c1c(N)[nH]c(C(=O)c2ccccc2)c1-c1ccccc1Br	x	x	x	5.4	-3.0	6.9	x	x	x	x
Cc1nn2c(C)c(C(=O)Nc3ccccc3)cnc2c1C#N	-2.3	-4.6	2.6	13.4	52.6*	4.8	19.6	35.4	8.9	8.4
CCc1ccccc1NC(=O)C1CC(c2ccc(OC)cc2)=NO1 (configuration not stated)	-2.8	7.1	-1.0	-1.9	102.6*	-6.9	14.5	7.0	4.5	6.2
O=C(OCC(=O)N1CCN(C(=O)c2ccco2)CC1)c1cccc(F)c1	9.6	-0.8	0.7	9.5	-6.8	13.6	x	x	x	x
O=C(Cc1c[nH]c2ccccc12)Nc1ccc(Nc2cccnc2)c(-c2ccc(Cl)c(Cl)c2)c1	x	x	x	10.8	70.6*	x	38.4*	56.4*	8.7	10.3
COc1cc(/C=N\NC(=O)c2ccc(-c3ccccc3)cc2)cc(OC)c1OC(C)=O	32.8	0.2	4.5	8.5	60.8*	-4.5	29.0*	38.4	8.1	3.4
O=C(COC(=O)c1c2c(nc3ccccc13)CCCC2)c1cccs1	4.3	22.3	-1.3	5.8	53.1*	-2.3	25.9*	36.0	2.3	1.1
O=C(Cc1c(F)cccc1Cl)NCCc1c[nH]c2ccccc12	10.5	2.2	0.0	3.0	17.3	0.7	x	x	x	x
O=C1N[C@@H](c2ccccc2)COC(=O)[C@@H](Cc2ccc(F)cc2)CC/C=C/C[C@H]1CC(=O)N(CCO)Cc1ccccc1	4.2	6.5	0.6	19.0	70.9*	1.2	31.5*	55.8*	13.8*	21.4
CCN(CC)c1ccc(C(=O)NNC(=O)CNC(=O)c2ccco2)cc1	6.3	-3.8	-2.0	2.1	-23.6	2.0	x	x	x	x
COc1ccc(-c2csc(N3CCN(c4cc(C)nc5ccccc45)CC3)n2)cc1OC	35.3	0.0	6.0	7.2	59.9*	0.1	26.6*	42.5	6.1	6.7
COc1ccc(/C=N/NC(=O)c2cccc(NC(=O)c3ccc(Cl)cc3)c2)c(OC)c1	10.2	5.3	-2.2	3.7	57.2*	-0.4	28.7*	48.5	5.3	3.6
COc1cc(OC)c(N(C)C(=O)c2cc3c(s2)-c2ccccc2S(=O)(=O)C3)cc1Cl	-1.1	4.5	1.2	5.8	33.2	-2.6	x	x	x	x
CN(CC(=O)Nc1cccc(F)c1)CC(=O)Nc1cccc(S(=O)(=O)N2CCCCCC2)c1	11.0	7.7	-1.4	20.2	60.5*	-6.1	21.2	44.3	12.4*	15.0
Cc1c(C(=O)N(C)C2CC(C)(C)NC(C)(C)C2)oc2c(F)cccc12	2.9	-4.1	-1.9	2.0	-25.5	8.4	x	x	x	x
CCOC1=C2CN(S(=O)(=O)c3ccc(C)cc3)[C@H](c3ccccc3)C[C@@H]2N(S(=O)(=O)c2ccc(Br)cc2)[C@H](c2ccccc2)C1	x	x	x	2.1	-6.1	10.6	x	x	x	x
O=C(N/N=C/c1ccccn1)c1cccc(NC(=O)c2ccccc2Cl)c1	-5.1	0.1	-2.0	7.5	21.4	4.8	x	x	x	x
Cc1cc(CNC(=O)CC2C(=O)NCCN2CC(C)(C)C)nn1C (configuration not stated)	-0.5	2.1	-2.5	6.3	6.9	6.4	x	x	x	x
COc1ccc(OCC(O)CNC(C)c2ccccc2)cc1 (configuration not stated)	-9.5	0.5	-0.2	4.4	-25.8	-2.0	x	x	x	x
CCN(CC)S(=O)(=O)c1ccc2[nH]cc(C(=O)NCCC3=CCCCC3)c(=O)c2c1	-9.7	0.8	0.7	11.4	67.0*	-0.7	32.2*	32.9	6.1	5.2
Cc1ccc(C(C(=O)NCc2ccccc2)N(Cc2ccco2)C(=O)c2snc(C(N)=O)c2N)o1 (configuration not stated)	13.4	17.8	1.9	14.3	70.8*	2.3	29.8*	56.2*	7.7	11.8
CC(=O)c1sc(NC(=O)c2cccc(C)c2)nc1C	-9.2	13.1	1.5	9.1	3.8	-2.0	x	x	x	x
Cc1cccc(/C=C/C(=O)c2cc(Br)ccc(=O)c2O)c1	30.1	15.0	2.3	34.7	51.2*	4.0	36.2*	27.1	14.4*	16.8
CCn1c2ccccc2c2cc([N+](=O)[O-])ccc21	4.9	-1.9	-0.6	-0.2	-7.4	0.1	x	x	x	x
SMILES	Beta2AR agonist	MC4R antagonist	MC4R barr agon	TAAR1 agonist	TAAR1 antag	HTR2A ag	TAAR1 nonsel count	TAAR1 antag conf	Ga16 ag counter	TAAR1 ag count
CCCCN1CC(COCc2ccccc2)Oc2cccc(Oc3ccc(F)cc3OC)c2S1(=O)=O (configuration not stated)	x	x	x	2.8	-29.5	x	x	x	x	x
CN(C)CCOC(=O)NCC12CC3CC(CC(C3)C1)C2	-0.3	-0.4	-0.4	1.9	-33.1	2.3	x	x	x	x
CCN(CC)CC(=O)Nc1c(C)cccc1C	-2.9	3.0	-0.1	4.1	-10.8	-0.3	x	x	x	x
Cc1nn(-c2ccccc2)c2sc(C(=O)NNC(=O)COc3ccccc3)cc12	-3.8	-5.3	2.0	1.7	-5.8	-1.7	x	x	x	x
O=[N+]([O-])c1ccc(-c2c(-c3ccccc3)ncc3ccc(F)cc23)cc1	2.2	9.2	0.6	0.3	73.6*	-3.0	19.5	66.2*	-0.7	-1.6
COCc1ccc(-c2c(-c3ccsc3)oc(=O)c3cc(OC)c(OC)cc23)cc1	6.3	3.5	0.8	2.4	57.6*	5.2	17.5	32.6	2.1	1.2
